Assay outcomes deposited in PubChem BioAssay by several laboratories.
In the library only some 2.6% were active in any assay of this set; here they are far more common.
TDP2 absorb: blocks human TDP2 phosphodiesterase activity; O95551; recombinant TDP2, T5PNP hydrolysis, p-nitrophenol absorbance 415 nm; inhibition, % at 12.8 µM; 370,000 tested, 0.34% active; AID 720702;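 active = inhibition above the mean of all tested compounds plus 3 SD, set per campaign, cut at about 25% in these data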;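 note: 0% = DMSO with enzyme and 100% = buffer with substrate but no TDP2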
Target sequence (O95551 whole entry, looked up): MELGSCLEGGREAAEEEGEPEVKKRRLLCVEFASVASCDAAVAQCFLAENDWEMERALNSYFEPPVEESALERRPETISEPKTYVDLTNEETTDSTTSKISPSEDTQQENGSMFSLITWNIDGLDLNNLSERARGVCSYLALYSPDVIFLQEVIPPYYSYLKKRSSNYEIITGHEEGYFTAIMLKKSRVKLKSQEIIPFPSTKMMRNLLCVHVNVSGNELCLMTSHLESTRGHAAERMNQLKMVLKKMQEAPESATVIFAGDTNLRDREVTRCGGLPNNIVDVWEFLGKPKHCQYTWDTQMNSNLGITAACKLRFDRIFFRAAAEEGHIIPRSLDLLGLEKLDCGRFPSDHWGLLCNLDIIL
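Evaluation: % inhibition relative to enzyme-containing and enzyme-free wells. Material: recombinant human TDP2. Benchmarks: enzyme-free and DMSO wells. Timing: enzyme reaction with compound for 2 h at 37 °C. Compound dosing: 12.8 µM only. Measured by: p-Nitrophenol epi absorbance. Reagent: T5PNP substrate at 5 mM, a TopII-DNA adduct mimic. Replication: single well per compound.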
GSTO1 counter: blocks human GSTO1 in RBBP9 counter-screen. P78417. recombinant GSTO1, activity-based probe fluorescence polarization. inhibition, % at 5.96 µM. 300,000 tested, 1.1% active. AID 1974;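 active = inhibition above the campaign mean inhibition plus 3 SD, cut at about 35% in these data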;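 note: 0% = GSTO1-1 with DMSO and 100% = wells lacking GSTO1-1 enzyme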
Target sequence (P78417 whole entry, looked up): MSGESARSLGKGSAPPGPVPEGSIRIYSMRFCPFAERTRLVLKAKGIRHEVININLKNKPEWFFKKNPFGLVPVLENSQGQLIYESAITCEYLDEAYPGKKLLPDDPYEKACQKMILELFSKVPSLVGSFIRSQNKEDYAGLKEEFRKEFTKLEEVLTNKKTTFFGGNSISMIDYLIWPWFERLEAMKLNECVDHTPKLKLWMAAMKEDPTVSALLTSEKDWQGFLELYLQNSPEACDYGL
PAD4 FP inh: blocks human protein arginine deiminase 4; Q9UM07; recombinant PAD4, RCA probe fluorescence polarization; inhibition, % at 6.36 µM; 330,000 tested, 0.41% active; AID 485272;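 active = percent inhibition above a cutoff equal to the mean of all tested compounds plus 3 SD, cut at about 15% in these data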;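 note: 0% = PAD4 with RCA probe and DMSO and 100% = probe without PAD4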
PRMT1 FP inh: PRMT1 (human) inhibition, primary screen; recombinant PRMT1, activity-based probe fluorescence polarization; inhibition, % at 2.79 µM; 370,000 tested, 1.3% active; AID 652257;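 active = inhibition above about 21% made by adding two undisclosed values, limit read from the data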
Apaf1 inhib: human Apaf-1 inhibition. reconstituted apoptosome caspase-3 activity, DEVD-Rh110 fluorescence. inhibition, % at 20 µM. 330,000 tested, 0.71% active; active = inhibition of at least 40% at 20 µM;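 note: plate controls were DMSO wells for no effect and DEVD-CHO caspase inhibitor wells for full effect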
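System: reconstituted apoptosome with Apaf-1, cytochrome c, caspase-9, procaspase-3, dATP; Signal: Rh110 fluorescence intensity; Schedule: 30 min compound preincubation, 50 min activation, room temperature; Reagent: cytochrome c trigger plus (Z-DEVD)2-Rh110 caspase-3 substrate.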
GSTO1 inh conf: confirmation of human GSTO1 inhibitors; recombinant GSTO1, probe fluorescence polarization; shares compounds with GSTO1 counter; inhibition, % at 5.96 µM; 2,400 tested, 54% active;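 active = inhibition above the primary screen's cutoff, its mean inhibition plus 3 SD, cut at about 35% in these data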;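 note: loss of polarization as inhibitors block binding of rhodamine sulfonate ester activity probe; 0% = GSTO1 with DMSO and 100% = wells lacking GSTO1 enzyme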
GSTO1 recomb ABPP: inhibitors of recombinant human GSTO1. 130 tested, 30% active. gel ABPP SE-Rh probe fluorescence. AID 463110. shares compounds with GSTO1 counter. inhibition, % at 1 µM;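 active = inhibition of the enzyme GSTO1 above about 75%, limit read from the data; inactive = inhibition below that limit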
Numbers without * were called inactive; · = not tested or not shown; + = active, no number.

SMILES	TDP2 absorb	GSTO1 counter	PAD4 FP inh	PRMT1 FP inh	Apaf1 inhib	GSTO1 inh conf	others
Cc1ccc2oc(C(=O)N(C)Cc3ccon3)c(C)c2c1	-15	12	-8	-6	0	·
C/C(CC(=O)Nc1ccc(C)c(Cl)c1)=N\NC(=O)c1cccc(O)c1	-10	-4	-6	0	-11	·
O=C1CC(c2ccccc2)CC(O)=C1C=Nc1ccc(O)cc1 (stereo unspecified)	0	56*	-1	-3	24	6
CC(OC(=O)c1ccc([N+](=O)[O-])s1)C(=O)Nc1ncc(Cl)cc1Cl (stereo unspecified)	-4	46*	-4	0	34	10
Cc1cc(C)c(C#N)c(N2CCCC2)n1	11	0	-3	1	-11	·
COCCN=c1scc(-c2ccco2)n1/N=C/c1ccc(O)c(O)c1O	2	69*	-2	40*	19	22
Cc1cccc([C@@H]2[C@@H]3C(=O)N(Cc4ccccc4)C(=O)[C@@H]3[C@]3(Cc4ccc(Cl)cc4)C(=O)N(c4cccc(Br)c4)C(=O)N23)c1	6	70*	-1	-2	11	2
CCOc1cccc(CNc2ccc(O)cc2)c1OCc1ccc(Cl)cc1	3	76*	-11	4	32	4
CC(C(=O)OCC(=O)Nc1cccc(S(=O)(=O)N2CCOCC2)c1)N1C(=O)c2ccccc2C1=O (stereo unspecified)	1	39*	2	-2	2	24
Cc1ccc(S(=O)(=O)c2nc(S(C)(=O)=O)sc2N2CCC3(CC2)OCCO3)cc1	-1	63*	4	-5	-5	5
O=S(=O)(c1ccc(OCC2CO2)cc1)c1ccc(OCC2CO2)cc1 (stereo unspecified)	2	92*	2	-1	-5	90*	GSTO1 recomb ABPP=31
Cc1cc(OC(C)C(=O)Nc2ccncc2)ccc1Cl (stereo unspecified)	-13	-1	2	4	9	·
O=C(C[C@H]1C[C@H](C(=O)N2CCCCC2)[C@@]2(CCc3ccccc3)c3[nH]c4ccc(Cl)cc4c3CCN2C1=O)NCCc1ccccn1	·	·	-1	·	34	·
Cc1ccccc1N(Cc1cc(=O)[nH]c2ccccc12)C(=O)CCl	-10	74*	3	4	0	75*	GSTO1 recomb ABPP=21
O=[N+]([O-])c1ccccc1N=Nc1ccc(O)cc1O	8	·	·	4	·	·
CN(C)C(=O)c1cc(C(=O)Cc2ccccc2)c[nH]1	-4	-4	-1	0	0	·
Nc1c(S(=O)(=O)c2ccccc2)c2nc3ccccc3nc2n1CCN1CCOCC1	2	4	-2	3	-4	·
COc1cc2c(cc1OC)C(c1ccccc1)N(C(=O)CCl)CC2 (stereo unspecified)	-1	88*	6	2	-1	96*	GSTO1 recomb ABPP=75*
COc1cc(CN2CC(=O)N(c3cccc(Cl)c3C)C2=S)cc(OC)c1OC	-15	5	-7	-2	11	·
Cc1cccc([C@@H]2[C@@H]3C(=O)N(Cc4ccccc4)C(=O)[C@@H]3[C@]3(Cc4ccc(Cl)cc4)C(=O)N(c4ccccc4)C(=O)N23)c1	9	0	3	-1	9	·
CC(C)(c1ccccc1)c1ccc(OCC2CO2)cc1 (stereo unspecified)	14	94*	3	1	13	91*	GSTO1 recomb ABPP=63
Cn1c2ccc(Cl)cc2c2nc3ccccc3nc21	5	76*	-1	3	23	-4
c1ccc(-c2ccc(C3=Nn4c(Cn5nnc6ccccc65)nnc4SC3)cc2)cc1	-4	56*	-7	1	27	-9
COCCN1C(=O)COc2ccccc2C1C(=O)Nc1ccc2c(c1)OCCO2 (stereo unspecified)	10	·	·	-3	·	·
CC(C)Cc1nc(SCC(=O)Nc2nnc(CC(C)C)s2)n[nH]1	-3	9	-1	0	11	·
SMILES	TDP2 absorb	GSTO1 counter	PAD4 FP inh	PRMT1 FP inh	Apaf1 inhib	GSTO1 inh conf	others
Cc1sc(NC(=O)CCl)c(C(=O)c2ccccc2)c1C	-12	74*	0	6	24	97*
Cc1csc(SCC(=O)Nc2c(C)n(C)n(-c3ccccc3)c2=O)n1	3	0	-7	-1	0	·
CCCc1cn(CC(C)n2c(=O)c3ccccc3n2Cc2cc(C(C)C)no2)nn1 (stereo unspecified)	6	·	·	-5	·	·
COC/C=C/C1=CC2=CC(=O)C(C)(OC(=O)c3cnc4ccccc4n3)C(=O)C2=CN1c1ccccc1 (stereo unspecified)	3	38*	-1	10	15	3
CCc1nc2ccc(C(=O)NCCCn3ccnc3)cn2c1N(C)Cc1ccc(N(C)C)cc1	3	·	·	-4	·	·
Cc1nc2ccccc2c(=O)n1/N=C/c1ccc(O)c(O)c1O	-3	71*	2	16	25	14
O=C(O)c1ccc2c(c1)C(=O)/C(=C\c1ccco1)C2=O	2	40*	11	34*	30	50*
CN(C)C(=O)c1cc(C(=O)c2ccccc2)c[nH]1	16	67*	2	-1	6	2
O=C(Oc1ccc(-c2cnc3ccccc3n2)cc1)c1cc([N+](=O)[O-])ccc1Cl	9	-5	5	-1	-2	·
CC(=O)OCC1=C(C(=O)O)N2C(=O)[C@@H](NC(=O)CSc3ccncc3)[C@H]2SC1	-3	·	·	19	-9	·
Cn1c(=O)c(NCCc2ccccc2)c2c3c(cccc31)C(=O)c1ccccc1-2	-1	156*	151*	+	5	118*
COCC(=O)Nc1ccccc1-c1ccccc1	-10	-4	6	-5	-3	·
O=C(CCl)N1c2ccccc2CCc2ccccc21	-7	69*	3	0	-4	85*	GSTO1 recomb ABPP=50
CCOC(=O)C1=C(COC(=O)c2sccc2C)NC(=O)NC1C (stereo unspecified)	1	·	4	7	-6	·
CC(=O)Oc1ccc(-c2cc3c(OC(C)=O)cc(OC(C)=O)cc3oc2=O)cc1	-11	44*	2	-1	-5	11
C=CC[N@@+]12CC[C@]34c5ccccc5N5/C=C6\C7N(/C=C(\C53)[C@@H](C[C@@H]41)/C(=C/CO)C2)c1ccccc1[C@@]71CC[N@@+]2(CC=C)C/C(=C\CO)[C@@H]6C[C@@H]12 (stereo partly specified)	2	0	-6	0	11	·
COC(=O)[C@@]12CCCCC3=C1N(CCC3)C(=O)[C@H]2CC(=O)NCc1cccs1	-9	·	·	1	·	·
Cc1ccc(S(=O)(=O)c2nc(S(C)(=O)=O)sc2N2CCOCC2)cc1	-6	-3	0	-5	-2	·
Cn1nc(-c2ccc(Cl)cc2)nc2c(=O)n(C)c(=O)nc1-2	·	91*	75*	·	99*	92*
O=C(NNC(=O)C(Cl)Cl)c1cnn(-c2ccccc2)c1C(F)(F)F	-6	49*	1	7	2	29
O=S(=O)(O)c1cccc2c(N=Nc3ccc(O)c4ncccc34)cccc12	·	65*	6	·	·	63*
COc1cc2c(cc1OC)/C(=C/C(=O)OCc1ccccc1)OC2	-3	·	·	4	·	·
CCN1CCN(c2ccc(S(=O)(=O)N3CCCCC3)cc2NC(=O)/C=C/c2ccc(OC)c(OC)c2)CC1	-3	-4	1	-1	21	·
COC(=O)[C@]12C[C@H](CC(=O)NCc3cccc(C(F)(F)F)c3)C(=O)N(Cc3cccc4ccccc34)C1=C[C@H](C(C)C)O[C@@H]2C1CC1	-14	·	·	1	·	·
